Calls of active or inactive are those of the source. The rule behind the calls is not given here.
Assays:
A2780 [1] = test: Cytotoxicity against human A2780 cells after 72 hrs by MTT assay; format: functional, cell-based; details: A2780, 72 h
Histone deacetylase [2] = test: Inhibition of HDAC in human A2780 cells after 18 hrs by fluorescence assay; format: cell-based
Histone deacetylase [3] = test: Inhibition of HDAC in cisplatin resistant human A2780 cells after 18 hrs by fluorescence assay; format: cell-based
[4] = system: A2780 CisR (Homo sapiens); test: cells; details: 72 h
A2780 [5] = test: Cytotoxicity against cisplatin resistant human A2780 cells up to 100 uM after 72 hrs by MTT assay; format: functional, cell-based
Summary of the method: (§1)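 A2780 or its cisplatin-resistant subclone A2780CisR, seeded 5000 cells/well, grown in RPMI 1640 with 10% FCS at 37 °C, 5% CO2. Compound exposure began 24 h after seeding and lasted 72 h. MTT (5 mg/mL in PBS) was added, formazan dissolved in DMSO, absorbance read at 544 and 690 nm. IC50 from four-parameter logistic fit, ≥3 experiments in triplicate.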

A2780 [6] = test: Cytotoxicity against human A2780 cells up to 100 uM after 72 hrs by MTT assay; format: functional, cell-based; summary of the method: as §1
Histone deacetylase [7] = test: Inhibition of HDAC in cisplatin resistant human MDA-MB-231 cells after 18 hrs by fluorescence assay; format: cell-based
Histone deacetylase [8] = test: Inhibition of HDAC in cisplatin sensitive human KYSE-510 cells after 18 hrs by fluorescence assay; format: cell-based
Histone deacetylase [9] = test: Inhibition of HDAC in cisplatin sensitive human MDA-MB-231 cells after 18 hrs by fluorescence assay; format: cell-based
KYSE-510 [10] = test: Cytotoxicity against cisplatin resistant human KYSE-510 cells after 72 hrs by MTT assay; format: functional, cell-based; details: KYSE-510, 72 h
Histone deacetylase 5 = Histone deacetylase 5 (Homo sapiens, UniProt Q9UQL6); test: Inhibition of human HDAC5 by fluorescence assay
KYSE-510 [11] = test: Cytotoxicity against cisplatin sensitive human KYSE-510 cells after 72 hrs by MTT assay; format: functional, cell-based; details: KYSE-510, 72 h
MDA-MB-231 [12] = test: Cytotoxicity against cisplatin resistant human MDA-MB-231 cells after 72 hrs by MTT assay; format: functional, cell-based; details: MDA-MB-231, 72 h
Histone deacetylase [13] = test: Inhibition of HDAC in cisplatin sensitive human CAL27 cells after 18 hrs by fluorescence assay; format: cell-based; details: cal-27
Histone deacetylase [14] = test: Inhibition of HDAC in cisplatin resistant human CAL27 cells after 18 hrs by fluorescence assay; format: cell-based; details: cal-27
Histone deacetylase [15] = test: Inhibition of HDAC in cisplatin resistant human KYSE-510 cells after 18 hrs by fluorescence assay; format: cell-based
Histone deacetylase 2 = Histone deacetylase 2 (Homo sapiens, UniProt Q92769); test: Inhibition of human HDAC2 by fluorescence assay
Histone deacetylase 1 = Histone deacetylase 1 (Homo sapiens, UniProt Q13547); test: Inhibition of human HDAC1 by fluorescence assay
CAL-27 [16] = test: Cytotoxicity against cisplatin sensitive human CAL27 cells after 72 hrs by MTT assay; format: functional, cell-based; details: CAL-27, 72 h
Histone deacetylase 4 = Histone deacetylase 4 (Homo sapiens, UniProt P56524); test: Inhibition of human HDAC4 by fluorescence assay
[17] = biological target: T1, Protein deacetylase HDAC6 (Homo sapiens, UniProt Q9UBN7); test: Inhibition of human HDAC6 by fluorescence assay
T1 sequence (Q9UBN7 whole entry): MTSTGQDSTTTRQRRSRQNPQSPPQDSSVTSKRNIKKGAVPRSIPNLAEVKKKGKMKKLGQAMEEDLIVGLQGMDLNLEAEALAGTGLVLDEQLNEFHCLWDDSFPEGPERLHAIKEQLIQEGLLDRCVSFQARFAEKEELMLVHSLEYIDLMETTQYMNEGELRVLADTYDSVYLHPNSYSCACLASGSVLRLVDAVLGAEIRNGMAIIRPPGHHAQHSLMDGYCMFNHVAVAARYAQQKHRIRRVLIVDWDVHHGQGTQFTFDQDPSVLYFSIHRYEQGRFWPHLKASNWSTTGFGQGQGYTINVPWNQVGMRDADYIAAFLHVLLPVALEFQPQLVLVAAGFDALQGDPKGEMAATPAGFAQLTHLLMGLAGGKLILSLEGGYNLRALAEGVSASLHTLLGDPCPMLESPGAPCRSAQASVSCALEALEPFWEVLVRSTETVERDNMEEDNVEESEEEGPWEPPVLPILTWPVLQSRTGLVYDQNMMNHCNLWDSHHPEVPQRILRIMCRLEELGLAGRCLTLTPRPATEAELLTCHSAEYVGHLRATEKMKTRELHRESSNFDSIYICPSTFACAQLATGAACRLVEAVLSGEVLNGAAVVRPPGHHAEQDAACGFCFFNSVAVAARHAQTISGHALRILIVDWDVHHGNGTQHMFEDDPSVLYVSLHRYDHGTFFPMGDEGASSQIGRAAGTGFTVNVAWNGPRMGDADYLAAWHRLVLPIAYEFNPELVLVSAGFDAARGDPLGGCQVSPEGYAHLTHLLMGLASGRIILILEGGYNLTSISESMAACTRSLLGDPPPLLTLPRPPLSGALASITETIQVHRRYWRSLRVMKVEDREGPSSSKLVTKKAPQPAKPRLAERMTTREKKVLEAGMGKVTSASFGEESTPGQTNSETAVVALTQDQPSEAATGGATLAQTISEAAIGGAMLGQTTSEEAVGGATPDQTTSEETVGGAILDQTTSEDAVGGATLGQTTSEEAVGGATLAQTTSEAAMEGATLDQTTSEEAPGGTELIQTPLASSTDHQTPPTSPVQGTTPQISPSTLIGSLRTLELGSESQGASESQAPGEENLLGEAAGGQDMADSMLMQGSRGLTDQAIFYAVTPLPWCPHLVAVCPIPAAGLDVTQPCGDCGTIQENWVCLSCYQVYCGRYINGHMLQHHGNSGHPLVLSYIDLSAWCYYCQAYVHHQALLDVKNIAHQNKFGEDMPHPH

Histone deacetylase 11 = biological target: T2, Histone deacetylase 11 (Homo sapiens, UniProt Q96DB2); test: Inhibition of human HDAC11 by fluorescence assay
T2 sequence (Q96DB2 whole entry): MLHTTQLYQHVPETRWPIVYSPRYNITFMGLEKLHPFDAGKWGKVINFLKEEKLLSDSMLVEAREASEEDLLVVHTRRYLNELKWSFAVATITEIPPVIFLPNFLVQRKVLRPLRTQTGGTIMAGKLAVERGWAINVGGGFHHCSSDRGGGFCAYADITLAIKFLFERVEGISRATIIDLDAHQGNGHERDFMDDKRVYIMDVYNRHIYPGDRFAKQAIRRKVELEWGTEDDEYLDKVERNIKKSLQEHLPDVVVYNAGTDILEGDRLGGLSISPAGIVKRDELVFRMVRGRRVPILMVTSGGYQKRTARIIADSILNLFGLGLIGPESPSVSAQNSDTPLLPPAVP

CAL-27 [18] = test: Cytotoxicity against cisplatin resistant human CAL27 cells after 72 hrs by MTT assay; format: functional, cell-based; details: CAL-27, 72 h
MDA-MB-231 [19] = test: Cytotoxicity against cisplatin sensitive human MDA-MB-231 cells after 72 hrs by MTT assay; format: functional, cell-based; details: MDA-MB-231, 72 h
Summary of the method: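 MDA-MB-231 (parental), 10 000 cells/well, in DMEM with 15% FCS at 37 °C, 5% CO2. Compounds added 24 h after seeding for 72 h. MTT (5 mg/mL in PBS) was added, formazan dissolved in DMSO, absorbance read at 544 and 690 nm. IC50 from four-parameter logistic fit of ≥3 experiments in triplicate.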

Histone deacetylase 8 = biological target: T3, Histone deacetylase 8 (Homo sapiens, UniProt Q9BY41); test: Inhibition of human HDAC8 by fluorescence assay
T3 sequence (Q9BY41 whole entry): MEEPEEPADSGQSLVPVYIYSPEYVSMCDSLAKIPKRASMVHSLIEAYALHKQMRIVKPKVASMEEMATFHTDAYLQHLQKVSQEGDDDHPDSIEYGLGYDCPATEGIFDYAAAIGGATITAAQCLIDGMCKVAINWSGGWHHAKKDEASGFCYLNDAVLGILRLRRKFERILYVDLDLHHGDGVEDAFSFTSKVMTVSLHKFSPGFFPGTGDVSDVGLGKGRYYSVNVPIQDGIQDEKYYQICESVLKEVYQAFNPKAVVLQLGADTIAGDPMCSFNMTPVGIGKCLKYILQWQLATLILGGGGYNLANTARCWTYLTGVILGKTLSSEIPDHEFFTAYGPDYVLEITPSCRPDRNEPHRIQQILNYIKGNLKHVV

Sequence of Histone deacetylase 4 (P56524 whole entry): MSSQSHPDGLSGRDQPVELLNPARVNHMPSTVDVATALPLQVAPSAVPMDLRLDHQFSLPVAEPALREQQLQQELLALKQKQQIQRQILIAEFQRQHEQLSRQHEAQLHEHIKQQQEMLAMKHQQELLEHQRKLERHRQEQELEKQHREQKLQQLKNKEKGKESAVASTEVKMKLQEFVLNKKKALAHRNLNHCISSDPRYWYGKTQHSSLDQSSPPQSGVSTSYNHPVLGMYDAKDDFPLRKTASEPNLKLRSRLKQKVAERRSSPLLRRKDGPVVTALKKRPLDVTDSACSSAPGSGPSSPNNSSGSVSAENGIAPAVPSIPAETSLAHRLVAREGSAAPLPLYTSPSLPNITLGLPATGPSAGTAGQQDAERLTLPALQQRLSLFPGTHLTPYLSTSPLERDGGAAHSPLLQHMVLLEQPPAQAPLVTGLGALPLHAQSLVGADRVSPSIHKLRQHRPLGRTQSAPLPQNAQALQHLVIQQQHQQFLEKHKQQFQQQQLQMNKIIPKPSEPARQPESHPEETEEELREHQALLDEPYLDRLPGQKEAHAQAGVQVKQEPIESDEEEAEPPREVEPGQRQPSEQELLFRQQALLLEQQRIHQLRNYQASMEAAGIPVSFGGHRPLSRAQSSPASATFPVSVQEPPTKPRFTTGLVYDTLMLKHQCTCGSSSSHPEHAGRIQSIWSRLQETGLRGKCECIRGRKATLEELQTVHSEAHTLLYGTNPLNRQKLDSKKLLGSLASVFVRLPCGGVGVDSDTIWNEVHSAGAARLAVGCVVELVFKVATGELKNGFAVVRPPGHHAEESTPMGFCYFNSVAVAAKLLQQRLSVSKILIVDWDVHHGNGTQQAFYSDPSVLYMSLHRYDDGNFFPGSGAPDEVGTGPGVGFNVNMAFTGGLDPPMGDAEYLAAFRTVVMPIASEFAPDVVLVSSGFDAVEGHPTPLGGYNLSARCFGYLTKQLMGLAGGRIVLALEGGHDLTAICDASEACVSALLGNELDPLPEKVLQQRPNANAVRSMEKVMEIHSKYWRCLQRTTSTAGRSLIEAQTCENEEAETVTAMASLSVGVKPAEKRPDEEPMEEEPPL
Sequence of Histone deacetylase 1 (Q13547 whole entry): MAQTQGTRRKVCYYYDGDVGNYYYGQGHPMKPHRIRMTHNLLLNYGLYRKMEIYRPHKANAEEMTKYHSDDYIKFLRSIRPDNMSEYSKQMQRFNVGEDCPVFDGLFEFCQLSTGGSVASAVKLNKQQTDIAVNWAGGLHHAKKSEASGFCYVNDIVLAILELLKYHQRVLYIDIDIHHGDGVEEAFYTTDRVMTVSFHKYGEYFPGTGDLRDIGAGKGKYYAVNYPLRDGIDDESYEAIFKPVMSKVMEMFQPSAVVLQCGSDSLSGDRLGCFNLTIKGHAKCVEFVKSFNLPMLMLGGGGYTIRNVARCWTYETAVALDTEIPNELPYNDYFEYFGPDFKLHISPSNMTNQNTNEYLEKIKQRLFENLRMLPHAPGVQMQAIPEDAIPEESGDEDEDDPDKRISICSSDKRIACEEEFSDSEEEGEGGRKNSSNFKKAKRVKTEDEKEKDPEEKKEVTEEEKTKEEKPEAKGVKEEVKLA
Sequence of Histone deacetylase 2 (Q92769 whole entry): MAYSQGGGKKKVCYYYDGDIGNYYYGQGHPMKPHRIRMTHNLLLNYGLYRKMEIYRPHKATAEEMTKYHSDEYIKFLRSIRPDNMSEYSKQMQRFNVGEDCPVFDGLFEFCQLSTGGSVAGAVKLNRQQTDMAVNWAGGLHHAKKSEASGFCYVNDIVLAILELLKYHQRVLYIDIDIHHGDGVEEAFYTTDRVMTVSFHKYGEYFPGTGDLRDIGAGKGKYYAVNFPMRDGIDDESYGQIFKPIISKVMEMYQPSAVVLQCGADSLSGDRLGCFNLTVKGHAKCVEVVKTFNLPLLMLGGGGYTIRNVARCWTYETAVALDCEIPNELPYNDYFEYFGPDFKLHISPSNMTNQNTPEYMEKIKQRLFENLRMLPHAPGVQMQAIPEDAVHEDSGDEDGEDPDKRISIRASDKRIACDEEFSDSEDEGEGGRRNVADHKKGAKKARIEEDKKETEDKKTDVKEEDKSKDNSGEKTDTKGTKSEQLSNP
Sequence of Histone deacetylase 5 (Q9UQL6 whole entry): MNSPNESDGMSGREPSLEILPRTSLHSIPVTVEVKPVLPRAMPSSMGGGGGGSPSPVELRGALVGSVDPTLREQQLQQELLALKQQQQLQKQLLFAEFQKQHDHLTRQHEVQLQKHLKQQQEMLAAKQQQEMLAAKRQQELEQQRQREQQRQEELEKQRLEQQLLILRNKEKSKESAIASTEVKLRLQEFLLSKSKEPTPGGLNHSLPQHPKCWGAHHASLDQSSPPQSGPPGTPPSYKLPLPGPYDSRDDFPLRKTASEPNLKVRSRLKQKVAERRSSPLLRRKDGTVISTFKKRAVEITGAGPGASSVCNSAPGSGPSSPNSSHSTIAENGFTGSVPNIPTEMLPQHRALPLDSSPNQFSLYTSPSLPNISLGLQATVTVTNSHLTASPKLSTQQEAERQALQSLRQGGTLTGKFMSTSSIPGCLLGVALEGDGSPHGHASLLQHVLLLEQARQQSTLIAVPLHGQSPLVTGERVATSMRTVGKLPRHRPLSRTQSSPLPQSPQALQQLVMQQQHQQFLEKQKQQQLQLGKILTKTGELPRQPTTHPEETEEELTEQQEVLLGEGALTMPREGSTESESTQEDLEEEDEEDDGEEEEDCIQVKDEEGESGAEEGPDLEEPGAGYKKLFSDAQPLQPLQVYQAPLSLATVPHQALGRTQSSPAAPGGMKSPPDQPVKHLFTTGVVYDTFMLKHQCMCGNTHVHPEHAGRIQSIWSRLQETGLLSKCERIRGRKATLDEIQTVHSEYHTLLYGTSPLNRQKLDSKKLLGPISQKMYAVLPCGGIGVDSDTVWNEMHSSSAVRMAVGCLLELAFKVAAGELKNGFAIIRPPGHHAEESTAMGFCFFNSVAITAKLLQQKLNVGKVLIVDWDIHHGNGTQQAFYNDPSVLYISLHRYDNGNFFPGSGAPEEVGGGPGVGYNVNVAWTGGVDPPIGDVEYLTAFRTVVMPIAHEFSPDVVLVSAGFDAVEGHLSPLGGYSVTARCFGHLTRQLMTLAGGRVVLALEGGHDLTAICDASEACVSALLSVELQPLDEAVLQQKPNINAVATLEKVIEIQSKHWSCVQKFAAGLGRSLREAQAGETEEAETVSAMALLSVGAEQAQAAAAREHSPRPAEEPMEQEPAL

IC50 (Histone deacetylase [2]) [µM] | IC50 (Histone deacetylase [3]) [µM] | IC50 [4] [µM] | SMILES | IC50 (A2780 [1]) [µM] | further results
1.7 | 1.71 | 5.47 | O=C(CCCCCONC(=O)Nc1ccccc1)NO | 8.47 | 
2.04 | 1.66 | 9.34 | O=C(CCCCCONC(=O)Nc1ccc(F)cc1)NO | 9.05 | 
> 100 | > 100 | > 100 | CN(O)C(=O)CCCCCONC(=O)Nc1ccccc1 | 87.9 | 
 |  | > 100 | Cc1ccc(NC(=O)NOCCCCCC(=O)O)cc1 | > 100 | Activity (A2780 [5]): inactive; Activity (A2780 [6]): inactive
> 100 | > 100 | 72.5 | O=C(O)CCCCCONC(=O)Nc1ccccc1 | 23.5 | 
5.86 | 4.95 | 42.4 | O=C(CCCCCONC(=O)NNc1ccccc1)NO | 34.9 | 
17.1 | 15.4 | 33.8 | Cc1ccccc1C(=O)NOCCCCCC(=O)NO | 25.6 | 
1.58 | 0.9 | 2.25 | Cc1cccc(C(=O)NOCCCCCC(=O)NO)c1 | 2.1 | IC50 (Histone deacetylase [7]): 1.28 µM; IC50 (Histone deacetylase [8]): 2.62 µM; IC50 (Histone deacetylase [9]): 1.41 µM; IC50 (KYSE-510 [10]): 8.21 µM; IC50 (Histone deacetylase 5): 0.00231 µM; IC50 (KYSE-510 [11]): 8.19 µM; IC50 (MDA-MB-231 [12]): 3.81 µM; IC50 (Histone deacetylase [13]): 1 µM; IC50 (Histone deacetylase [14]): 0.88 µM; IC50 (Histone deacetylase [15]): 1.13 µM; IC50 (Histone deacetylase 2): 1.39 µM; IC50 (Histone deacetylase 1): 0.341 µM; IC50 (CAL-27 [16]): 2.97 µM; IC50 (Histone deacetylase 4): 0.0163 µM; IC50 [17]: 0.0269 µM; IC50 (Histone deacetylase 11): 2.14 µM; IC50 (CAL-27 [18]): 3.72 µM; IC50 (MDA-MB-231 [19]): 2.79 µM; IC50 (Histone deacetylase 8): 1.04 µM
6.64 | 5.73 | 18.2 | COc1ccc(NC(=O)NOCCCCCC(=O)NO)cc1 | 10.3 | 
1.06 | 0.9 | 7.87 | O=C(CCCCCONC(=O)Nc1cccc2ccccc12)NO | 7.63 | 
1.07 | 0.85 | 11.6 | O=C(CCCCCONC(=O)Nc1cnc2ccccc2c1)NO | 10.8 | 
2.57 | 2 | 60.3 | O=C(CCCCCONC(=O)c1ccc(F)cc1)NO | 16.4 | 
11.7 | 8.86 | 30.1 | Cc1ccccc1NC(=O)NOCCCCCC(=O)NO | 23 | 
2.09 | 1.95 | 30.8 | O=C(CCCCCONC(=O)c1ccc(C(F)(F)F)cc1)NO | 9.53 | 
> 100 | > 100 | 73.1 | O=C(O)CCCCCONC(=O)Nc1ccc(F)cc1 | 67.8 | 
7.63 | 5.38 | 8.12 | Cc1cccc(NC(=O)NOCCCCCC(=O)NO)c1 | 8.33 | 

Continued, compound first:

SMILES | IC50 (Histone deacetylase [2]) [µM] | IC50 (Histone deacetylase [3]) [µM] | IC50 [4] [µM] | IC50 (A2780 [1]) [µM] | further results
Cc1ccc(NC(=O)NOCCCCCC(=O)NO)cc1 | 1.45 | 1.43 | 10.2 | 8.05 | 
O=C(CCCCCONC(=O)Nc1ccccc1)Nc1ccccc1O | 34 | 43.9 | 84.6 | 35 | 
O=C(CCCCONC(=O)Nc1ccccc1)NO | 15.2 | 16.6 | 35.2 | 62.6 | 
Cc1ccc(C(=O)NOCCCCCC(=O)NO)cc1 | 4.21 | 3.46 | 5 | 4.09 | 
CC(C)c1ccc(NC(=O)NOCCCCCC(=O)NO)cc1 | 2.86 | 2.05 | 58.8 | 27.1 | 
O=C(CCCCCONC(=O)c1ccccc1)NO | 1.58 | 1.26 | 5.72 | 8.33 | 
O=C(O)CCCCCONC(=O)Nc1cccc2ccccc12 |  |  | > 100 | > 100 | Activity (A2780 [5]): inactive; Activity (A2780 [6]): inactive
CC(C)(C)c1ccc(NC(=O)NOCCCCCC(=O)NO)cc1 | 1.41 | 1.32 | 8.8 | 6.34 | 
COc1ccc(NC(=O)NOCCCCCC(=O)O)cc1 |  |  | > 100 | > 100 | Activity (A2780 [5]): inactive; Activity (A2780 [6]): inactive
CC(/C=C/C(=O)NO)=C\[C@@H](C)C(=O)c1ccc(N(C)C)cc1 [TRICHOSTATIN] |  |  | 0.22 | 0.29 | 
CC(C)c1ccc(C(=O)NOCCCCCC(=O)NO)cc1 | 0.6 | 0.5 | 4.96 | 4.13 | 
Nc1ccccc1NC(=O)CCCCCONC(=O)Nc1ccccc1 | 34 | 43.9 | 86.9 | 62.5 | 
Cc1cc(C)cc(NC(=O)NOCCCCCC(=O)NO)c1 | 5.27 | 4.64 | 5.11 | 2.43 | 

Source: ChEMBL document CHEMBL2311425, “Histone deacetylase (HDAC) inhibitors with a novel connecting unit linker region reveal a selectivity profile for HDAC4 and HDAC5 with improved activity against chemoresistant cancer cells” (J Med Chem, 2013)
